Out of some 290,000 compounds screened, about 1,300 (0.45%) were called active. This is one part of a sample in which actives are shown more often than they occur. A number with no mark means an inactive call.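 How the source made its calls: active means inhibition above the mean plus 3 SD of all compounds in the same screening run (cut at about 4.5% in these data); inactive means the rest.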

The subject of the experiment is metallo-beta-lactamase IMP-1 (Pseudomonas aeruginosa). Briefly: IMP-1 metallo-beta-lactamase inhibitors, primary screen, biochemical, epi-absorbance readout, Pseudomonas aeruginosa enzyme (AID 1556).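 Further: 0% = IMP-1 with DMSO and 100% = DMSO wells lacking enzyme.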 Particulars: purified IMP-1, nitrocefin hydrolysis, epi-absorbance fluorescence; at 5.6 µM; active compounds read high. In short, it runs like this:
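Test system: recombinant IMP-1 enzyme, purified / Medium: HEPES buffer pH 7.1 with ZnSO4 and Brij 35 / Doses: single dose, 5.6 µM / Times: 25 °C, 15 min preincubation, 25 min reaction / Detection: Epi-absorbance via hydrolysed-nitrocefin quenching of white-plate fluorescence, 480/530 nm, EDTA stop / Evaluation: percent inhibition from optical density relative to buffer-blank wells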
As to `CCOCCCNC(=S)Nc1ccc2nc(N3CCN(CC)CC3)cc(C)c2c1`, the inhibition was -2%. Under `CCCc1cc(=O)oc2c(C)c(OCC(=O)Nc3ccccn3)ccc12` stands 12.4% (active); under `CS(=O)(=O)N1CCN(C(=O)CSc2ccccc2)CC1`, -2.52%. On to `Cc1nn(C)cc1N1C(=O)c2cccc3c(N)ccc(c23)C1=O`, for which the inhibition was 22.2% (active). Under `CCOC(=O)c1c(C)[nH]c(C(=O)NCCN2CCOCC2)c1C` stands -0.4%; under `CC(C)c1ccc(N(C(=O)c2ccco2)C(C(=O)NC2CCCC2)c2cccnc2)cc1` (centres undefined), -1.29%; under `C=CCn1c(=O)c(C(=O)Nc2ncccc2O)c(O)c2ccccc21`, -5.49%. In the case of `COc1ccc(/C=N/Nc2ccccc2C(=O)O)cc1`, the inhibition was -1.08%. Under `COc1cccc(NC(=O)Cn2c3ccccc3c3nc4n(c(=O)c32)CCS4)c1` stands -2.36%; under `Cc1ccccc1Nc1nnc(SCC(=O)c2cc3ccccc3o2)s1`, 7.2% (active).

Consider `COCCOC(=O)c1sc(=S)n(CCOC)c1N`, for which the inhibition was -0.79%.

On to `COc1cc(/C=C2/SC(=S)N(Cc3ccccc3)C2=O)cc(OC)c1O`, for which the inhibition was 10% (active). Under `O=C(CN1CCOc2ccccc21)N1CCC(Cc2ccccc2)CC1` stands -0.27%.

Take `Cc1ccc(C(=O)NCC(=O)NCc2cc(=O)n(C)c(=O)n2C)cc1`: the inhibition is -0.88%. Under `Cc1ccc(C(=O)O)cc1-c1ccc(/C=C2\SC(=O)N(CC(=O)Nc3ccc4c(c3)OCO4)C2=O)o1` stands 8.27% (active); under `Cc1occc1C(=O)NC1CCCN(Cc2ccc(CC(C)C)cc2)C1` (centres undefined), -3.33%.

`O=C(Nc1cccc(F)c1)[C@@H]1CCCN1`: the inhibition was -1.96%. As to `Cc1ccccc1NC(=O)CSc1ccc2nnc(-c3ccccn3)n2n1`, the inhibition is -1.21%. Under `Cc1ccc2occ(/C=N/NC(=O)c3ccccc3C)c(=O)c2c1` stands 4.69% (active); under `NS(=O)(=O)c1ccc(NC(=O)COC(=O)c2cc3ccccc3oc2=O)cc1`, -1.27%; under `CC(NC(=O)CCCC1CCCCC1)c1ccc(S(N)(=O)=O)cc1` (centres undefined), -1.72%. In the case of `COc1ccc2c(c1)c1nc3n(c(=O)c1n2CC(=O)Nc1ccccc1)CCS3` it was -0.04%.

On to `CCn1c(=S)sc2c(=O)n(CC(=O)Nc3ccc(OC)cc3)c(C)nc21`, for which the inhibition was -1.8%. As for `Cc1cc([N+](=O)[O-])ccc1NC(=O)c1ccc(NC(=O)C(C)C)cc1`, the inhibition is -0.19%. Under `CCOc1ccc(N/C=C/C(=O)c2ccccc2)cc1` stands -2.54%. On to `CN1C/C(=C/c2cccs2)C(=O)/C(=C\c2cccs2)C1`, for which the inhibition is 0.42%.

Take `O=C(N/N=C/c1c[nH]c2ccccc12)c1ccccc1O`: the inhibition is -3.56%. Under `COc1ccc(S(=O)(=O)N2CCOC2CNC(=O)C(=O)NCc2ccncc2)cc1C` (centres undefined) stands -3.35%. Under `CC1CC(C)CN(C(=O)CSc2ccsc2[N+](=O)[O-])C1` (centres undefined) stands -2.57%. Under `COc1ccc(C(=O)/C=C/Nc2ccccn2)cc1` stands 5.05% (active).

As to `Cn1cccc1/C=C1\SC(=O)N(CC(=O)Nc2ccc(F)cc2)C1=O`, the inhibition was -1.78%.

For the molecule `COc1ccc(CNC(=O)C(=O)NCC2OCCN2C(=O)c2ccc(OC)cc2)cc1` (centres undefined), the inhibition is -0.68%.

As for `COc1cc(NC(=O)c2ccc3c(c2)OCO3)ccc1NC(=O)c1cccs1`, the inhibition is -2.83%.

As to `Cc1nc2sc(C(=O)c3ccccc3)c(N)c2c2c1CCCC2`, the inhibition is -2.49%.

Consider `Cc1ccnc(NC(=O)c2ccco2)n1`, for which the inhibition was 29.4% (active). Under `CC(C)(O)C#Cc1ccc(CN2CCC(CO)(CCc3ccccc3)CC2)cc1` stands -0.34%; under `Cc1cccc(N2CCN(C(=O)c3cccc(N4C(=O)C5C6C=CC(C6)C5C4=O)c3)CC2)c1C` (centres undefined), -2.92%. Turning to `CCOc1ccc(NC(=O)N2CC=C(n3c(=O)[nH]c4ccccc43)CC2)cc1`, the inhibition was 6.24% (active).

For `O=c1[nH]c2c(c(=O)n1Cc1ccccc1)CCC2`, the inhibition is -1.53%. In the case of `CC(=O)Nc1ccccc1Sc1ccc2c3c(cccc13)C(=O)N(c1ccc(C)cc1)C2=O` it was -1.41%.

For `Cc1cc(C)c2cc(CN(Cc3nnnn3Cc3ccc(F)cc3)C3CCCC3)c(=O)[nH]c2c1`, the inhibition was 6.27% (active). In the case of `Cc1cccc(NC(=O)Cn2c(=O)n(Cc3ccccc3)c(=O)c3c(C)c(C)sc32)c1` it was -3.05%. In the case of `C[C@@H]1CC[C@@]2(OC1)O[C@H]1C[C@H]3[C@@H]4CC=C5C[C@@H](O)[C@H](O)C[C@]5(C)C4CC[C@]3(C)[C@H]1[C@@H]2C` (some centres undefined), the inhibition was -4.13%. In the case of `C=CCNC(=O)COc1coc(CN2CCN(Cc3ccccc3)CC2)cc1=O` it was 2.52%. In the case of `CC(C)N(C(=O)Cn1cc(S(=O)(=O)CC(=O)N2CCOCC2)c2ccccc21)C(C)C` it was 1.49%; in that of `Cc1cccn2c(=O)c(/C=C3\SC(=S)N(CC(C)C)C3=O)c(NCCCOC(C)C)nc12`, -1.23%. Under `O=C(O)CN1C(=O)CC(Cc2ccccc2)C1=O` (centres undefined) stands 4.79% (active); under `Cc1cccc2cc(CN(Cc3nnnn3Cc3ccccc3)C3CCCC3)c(=O)[nH]c12`, -0.68%. Take `Cc1nn(-c2cc(Cl)ccc2N)c(=O)c2ccccc12`: the inhibition is -2.53%. As for `Cc1ccc(C(=O)NCC(=O)OCc2nnc(-c3ccccc3)o2)cc1`, the inhibition is -0.31%.

Take `Cc1ccc2[nH]c(=O)c(CN(C)S(=O)(=O)c3cccc4nonc34)cc2c1`: the inhibition was 0.09%.

With `COc1cccc(CNS(=O)(=O)c2ccc3c(c2)N(C(C)=O)CCS3)c1`, the inhibition is 0.57%. Under `CCCCc1nc(NCCN)c(C#N)c2c1CSC(C)(C)C2` stands -1.69%; under `CN(C)c1nc(-c2cccnc2)nc(-c2ccc(Cl)cc2)c1C#N`, -2.58%; under `Cc1ccc2c(CC(=O)NCc3cccs3)coc2c1`, -1.74%. Under `Nc1c(C(=O)c2cccs2)sc2nsc(SCCN3CCCCC3)c12` stands 6.4% (active).

For `COc1ccc(CNC(=O)CN(c2ccc(OC)c(Cl)c2)S(=O)(=O)c2ccc(C)cc2)cc1`, the inhibition was -0.9%.

On to `Cc1snc(SCc2c(F)cccc2Cl)c1C#N`, for which the inhibition is -3.78%. Under `C/C(=N\Nc1ccc(S(N)(=O)=O)cc1[N+](=O)[O-])c1cccs1` stands 21.1% (active). In the case of `CNc1nc(-c2ccccc2)cc(-c2ccccc2)n1` it was 2.66%; in that of `COc1ccc(Cl)cc1NC(=O)CCS(=O)(=O)c1ccc(Br)cc1`, 9.04% (active). Take `Cc1nc(CN(C)C(=O)CC2C(=O)NCCN2Cc2ccc(F)cc2)cs1` (centres undefined): the inhibition was -2.3%. Under `O=C(c1cc(COc2cccc(C(F)(F)F)c2)on1)N1CCSCC1` stands -1.37%; under `Cc1c(CCC(=O)O)c(=O)oc2cc(OCc3ccc(Br)cc3)ccc12`, -4.45%. For the molecule `O=C(Nc1ccc(F)cc1)C(=O)c1cn(CC(=O)N2CCOCC2)c2ccccc12`, the inhibition is -5.04%. In the case of `CCCNC(=O)CSc1nc(Cc2ccccc2)nc2ccccc12` it was -3.79%; in that of `O=C(Nc1ccccc1-c1nnn(CC(=O)N2CCCc3ccccc32)n1)c1cccc(Cl)c1`, -0.16%. Regarding `COc1ccc(C(=O)O/N=C(\N)c2ccccn2)cc1[N+](=O)[O-]`, the inhibition is -0.21%. Under `CC(=O)c1ccc(N2CCN(C(=O)CCNC(=O)Cn3ccc4ccccc4c3=O)CC2)cc1` stands -0.18%; under `O=C(NC1CCCC1)C(c1ccco1)N(C(=O)c1ccco1)c1ccc(F)cc1` (centres undefined), -2.48%; under `CCCCCCC(=O)Nc1nc(C)c(-c2csc(Nc3cccc(OC)c3)n2)s1`, 9.14% (active).

With `O=C(c1ccccc1)N1N=C(c2ccccc2O)CC1c1ccc(Br)cc1` (centres undefined), the inhibition is -4.1%. In the case of `CC1CCN(C(=O)CN(c2ccc(Oc3ccccc3)cc2)S(C)(=O)=O)CC1` it was -2.25%; in that of `CC1CCN(C(=O)CCNC(=O)c2ccccc2)CC1`, -1.09%; in that of `O=C(N/N=C\c1cccnc1)c1cc(-c2ccccc2)nc2c(Cl)cccc12`, -3.33%.

Regarding `COc1ccc(C(=O)NN2C(=O)C3C(c4ccccc4)C=CC(c4ccccc4)C3C2=O)cc1` (centres undefined), the inhibition is 53.9% (active). For the molecule `COC(=O)c1nc(NC(=O)c2ccc(C(C)(C)C)cc2)n[nH]1`, the inhibition was -2.13%. With `O=C(COC(=O)c1c2c(nc3ccccc13)/C(=C\c1cccs1)CCC2)Nc1ccccc1Cl`, the inhibition was -3.13%.

Turning to `CCCOc1ccc(-c2c(C(=O)N/N=C/c3ccco3)nnn2-c2nonc2N)cc1`, the inhibition is -3.51%. In the case of `O=C(NCCCn1ccnc1)C(=O)NCC1OCCN1S(=O)(=O)c1cc(F)ccc1F` (centres undefined) it was 5.52% (active). In the case of `O=C(Nc1ccc(-c2cscn2)cc1)C1CCCN(Cc2ccc(CO)o2)C1` (centres undefined), the inhibition was -1.8%. Under `Cc1cc(/C=C2\SC(=O)N(C)C2=O)c(C)n1-c1cccc(C(=O)O)c1` stands -1.7%. As for `O=C(Nc1cccc(F)c1)NC1CCCc2ccccc21` (centres undefined), the inhibition was -1.14%. Under `O=C(N/N=C/c1coc2ccccc2c1=O)c1cc2ccccc2o1` stands -0.92%; under `C/C(=N\NS(=O)(=O)c1ccc(Br)cc1)c1cccs1`, -3.54%; under `Cc1ccc(Nc2nnc(SCC(=O)c3cc4ccccc4o3)s2)cc1C`, -0.86%. In the case of `Oc1ccc(Br)cc1C=Nc1ccc2[nH]ncc2c1`, the inhibition was -1.06%.

Turning to `N#Cc1ccc(-c2nc3cc(C#N)c(C#N)cc3nc2-c2ccccc2)cc1C#N`, the inhibition is -3.53%. As to `O=[N+]([O-])c1cc(Cl)cc(/C=N/NC(=S)Nc2cc(S(=O)(=O)N3CCOCC3)ccc2Cl)c1O`, the inhibition is -0.24%.

By inhibition is commonly meant the change of the read-out against control, counted positive when it falls.

The values are drawn from PubChem BioAssay AID1556 (The Scripps Research Institute Molecular Screening Center, 2009).
